The test system of data set [1] is Plasmodium falciparum. The data set is described as follows: ST_JUDE: Plasmodium falciparum 3D7 EC50 (uM) as measured by SYBR green dye. It counts as functional, organism-based.
Data set [2] concerns Plasmodium falciparum. The data set is described as follows: ST_JUDE: Plasmodium falciparum K1 EC50 (uM) as measured by SYBR green dye. It counts as functional, organism-based.
For data set [3], the system named is Plasmodium falciparum. The data set is described as follows: ST_JUDE: Cytotoxicity against Plasmodium falciparum 3D7. It counts as functional, organism-based. Summed up: (§1)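 Asexual P. falciparum grown in human erythrocytes, exposed to compounds for 72 h, and growth read as the DNA quantity in treated versus control cultures. Dose-response run at 12 concentrations from 10 μM to 5 nM.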

Data set [4] deals with Plasmodium falciparum. The experiment in a line: ST_JUDE: Cytotoxicity against Plasmodium falciparum K1. Format: functional, organism-based. Summed up: as §1
For data set [5], the system named is Plasmodium falciparum. The experiment in a line: ST_JUDE: Cytotoxicity against Plasmodium falciparum V1/S. It counts as functional, organism-based.
The subject of the next data set is Toxoplasma gondii. The data set is described as follows: ST_JUDE: Growth inhibition of to Toxoplasma gondii, in human U-2OS cells, as measured by luciferase. It counts as functional, organism-based. Conditions: RH, U2OS. Summed up:
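T. gondii parasites engineered to express luciferase; drug sensitivity read by luminescence.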

In another data set the test system is Trypanosoma brucei. The experiment in a line: ST_JUDE: Cytotoxicity using luciferase to measure ATP as an indicator of the viability of Trypanosoma brucei. It counts as functional, organism-based.
A further data set relates to Leishmania major. The experiment in a line: ST_JUDE: Cytotoxicity using Alamar Blue to measure viability of Leishmania major. It counts as functional, organism-based. Summed up: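 L. major promastigotes; drug susceptibility read with Alamar Blue.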
In general terms: Alamar Blue is a resazurin reagent that responds to reducing activity.

Data set [6] in a line: ST_JUDE: Cytotoxicity using luciferase to measure ATP as an indicator of the viability of human foreskin fibroblast cells (BJ). It counts as toxicity, cell-based.
A short description of data set [7]: ST_JUDE: Cytotoxicity using luciferase to measure ATP as an indicator of the viability of human epithelial hepatocellular carcinoma cells (HepG2). It counts as toxicity, cell-based.
A short description of data set [8]: ST_JUDE: Cytotoxicity using luciferase to measure ATP as an indicator of the viability of human epithelial embryonic kidney cells (HEK293). It counts as toxicity, cell-based.
Data set [9] can be described thus: ST_JUDE: Cytotoxicity using luciferase to measure ATP as an indicator of the viability of human Burkitt''s lymphoma lymphoblast cells (Raji). It counts as toxicity, cell-based.
For data set [10], the system named is Plasmodium falciparum. The experiment in a line: ST_JUDE: Cytotoxicity against Plasmodium falciparum Dd2. It counts as functional, organism-based.
For data set [11], the system named is Plasmodium falciparum. The data set is described as follows: ST_JUDE: Cytotoxicity against Plasmodium falciparum W2. It counts as functional, organism-based.
The test system of data set [12] is Plasmodium falciparum. The experiment in a line: ST_JUDE: Cytotoxicity against Plasmodium falciparum SB-A6. Format: functional, organism-based.
The subject of data set [13] is Plasmodium falciparum. The experiment in a line: ST_JUDE: Cytotoxicity against Plasmodium falciparum D10 transfected with yeast DHOD. It counts as functional, organism-based.

SMILES strings stand for the structures. pEC50: −log10 of the molar value.

A word on the pEC50: it is −log10 of the EC50, conventionally taken in molar units. As for `COc1cc(OC)c(NC(=O)C2c3ccccc3C(=O)N(CC(C)C)C2c2cccs2)cc1Cl` (stereo unspecified), the pEC50 was 7.69 in the data set on Plasmodium falciparum [1]; 7.69 in the data set on Plasmodium falciparum [2]; 7.33 in the data set on Plasmodium falciparum [3]; 7.03 with Plasmodium falciparum [4]; 6.88 in the data set with Plasmodium falciparum [5]; under 4.61 in the data set with Toxoplasma gondii. For the same compound, the pEC50 with Trypanosoma brucei was 5.11; with Leishmania major, under 4.71; in data set [6] it was under 4.35; in data set [7], under 4.35; in [8], under 4.35; in data set [9], under 4.35. Besides, the pEC50 is 7.26 in the data set with Plasmodium falciparum [10], 7.80 in the data set on Plasmodium falciparum [11], 7.08 in the data set with Plasmodium falciparum [12] and 7.14 with Plasmodium falciparum [13].

On to `C/C=C/c1n(C)c2ccccc2[n+]1C`, for which the pEC50 with Plasmodium falciparum [1] is 5.82; in the data set on Plasmodium falciparum [2], 5.86; in the data set with Plasmodium falciparum [3], 6.04; in the data set on Plasmodium falciparum [4] it was 6.00; in the data set on Plasmodium falciparum [5], 5.86; with Toxoplasma gondii it was under 4.66. Also, the pEC50 is under 4.41 with Trypanosoma brucei; under 4.76 with Leishmania major; under 4.40 in data set [6]; under 4.40 in data set [7]; under 4.40 in data set [8]; under 4.40 in data set [9]. In addition, the pEC50 is 5.79 in the data set on Plasmodium falciparum [10], 5.72 in the data set on Plasmodium falciparum [11], 5.97 with Plasmodium falciparum [12] and 6.15 with Plasmodium falciparum [13].

Consider `COc1ccc(NC(=O)C2c3ccccc3C(=O)N(CC(C)C)C2c2cccs2)cc1Cl` (stereo unspecified), for which the pEC50 is 6.93 in the data set with Plasmodium falciparum [1]; 6.86 in the data set on Plasmodium falciparum [2]; 6.93 in the data set with Plasmodium falciparum [3]; 6.87 in the data set with Plasmodium falciparum [4]; 6.61 in the data set on Plasmodium falciparum [5]; under 4.66 in the data set with Toxoplasma gondii. Further, the pEC50 was 5.58 in the data set with Trypanosoma brucei; under 4.76 in the data set on Leishmania major; under 4.39 in data set [6]; under 4.39 in [7]; under 4.39 in data set [8]; under 4.39 in [9]. The negative-log EC50 (pEC50) with Plasmodium falciparum [10] is 6.78; with Plasmodium falciparum [11], 6.26; in the data set with Plasmodium falciparum [12], 6.82; in the data set on Plasmodium falciparum [13], 6.88.

For `CCOc1cc2c(cc1OCC)C(c1cc(Cl)ccc1O)NCC2` (stereo unspecified), the pEC50 in the data set on Plasmodium falciparum [1] was 6.05; in the data set on Plasmodium falciparum [2], 6.61; in the data set on Plasmodium falciparum [3] it was 5.74; with Plasmodium falciparum [4], 6.14; with Plasmodium falciparum [5] it was 5.88; with Toxoplasma gondii it was under 4.59. The negative-log EC50 (pEC50) in the data set with Trypanosoma brucei was 5.02; in the data set on Leishmania major, under 4.70; in data set [6], under 4.33; in [7] it was 4.68; in [8], under 4.33; in data set [9], under 4.33. Moreover, the negative logarithm of the EC50 (pEC50) with Plasmodium falciparum [10] was 5.70; with Plasmodium falciparum [11] it was 6.14; in the data set on Plasmodium falciparum [12], 5.46; with Plasmodium falciparum [13], 5.45.

`CCCn1c2c(c(=N)c3c1CCC3)CCCC2`: the pEC50 with Plasmodium falciparum [1] is 5.53; in the data set on Plasmodium falciparum [2], 5.52; in the data set with Plasmodium falciparum [3], 5.59; in the data set with Plasmodium falciparum [4] it was 5.52; with Plasmodium falciparum [5], 5.12; in the data set on Toxoplasma gondii it was under 4.66. The negative logarithm of the EC50 (pEC50) in the data set with Trypanosoma brucei was under 4.41; with Leishmania major it was 6.27; in [6] it was under 4.39; in data set [7] it was under 4.39; in data set [8], under 4.39; in data set [9], under 4.39. The pEC50 in the data set on Plasmodium falciparum [10] was 5.70; in the data set with Plasmodium falciparum [11], under 4.98; in the data set with Plasmodium falciparum [12] it was 5.44; with Plasmodium falciparum [13] it was under 4.98.

`Cc1ccc2c(c1)C=C/C(=C\c1sc3ccccc3[n+]1C)N2C`: the negative logarithm of the EC50 (pEC50) with Plasmodium falciparum [1] is 6.74; with Plasmodium falciparum [2], 7.07; in the data set with Plasmodium falciparum [3], 6.84; with Plasmodium falciparum [4], 6.82; with Plasmodium falciparum [5], 6.83; in the data set on Toxoplasma gondii, 5.40. The pEC50 in the data set on Trypanosoma brucei is 6.76; with Leishmania major, 8.92; in data set [6], 5.10; in data set [7], 5.65; in data set [8], 5.18; in data set [9], 6.13. The pEC50 in the data set with Plasmodium falciparum [10] was 6.69; with Plasmodium falciparum [11], 7.81; in the data set on Plasmodium falciparum [12] it was 6.49; in the data set on Plasmodium falciparum [13], 6.72.

In the case of `Cc1ccc2c(c1)N(C)/C(=C/c1sc3ccccc3[n+]1CCO)S2`, the pEC50 was 5.80 in the data set on Plasmodium falciparum [1]; 6.36 with Plasmodium falciparum [2]; 6.50 with Plasmodium falciparum [3]; 6.38 in the data set on Plasmodium falciparum [4]; 6.26 in the data set with Plasmodium falciparum [5]; under 4.97 with Toxoplasma gondii. The negative logarithm of the EC50 (pEC50) in the data set with Trypanosoma brucei was 5.22; in the data set on Leishmania major it was under 5.08; in data set [6], under 4.71; in data set [7], under 4.71; in data set [8] it was under 4.71; in data set [9] it was 5.68. Besides, the pEC50 is 6.47 with Plasmodium falciparum [10], 6.37 with Plasmodium falciparum [11], 6.29 with Plasmodium falciparum [12] and 6.44 in the data set on Plasmodium falciparum [13].

For `CCN(CC)CCCOC(=O)c1c(C)oc2cc3c(C(=O)OCCCN(CC)CC)c(C)oc3cc12`, the pEC50 in the data set on Plasmodium falciparum [1] is 6.27; in the data set on Plasmodium falciparum [2], 5.90; in the data set with Plasmodium falciparum [3], 5.67; in the data set with Plasmodium falciparum [4], 5.54; with Plasmodium falciparum [5], under 5.00; in the data set on Toxoplasma gondii, 4.96. For the same compound, the pEC50 with Trypanosoma brucei is 5.28; with Leishmania major, under 4.78; in data set [6], under 4.41; in data set [7], 5.33; in data set [8], 4.53; in data set [9] it was 4.63. Further, the pEC50 in the data set with Plasmodium falciparum [10] is 6.56; in the data set with Plasmodium falciparum [11], 6.10; in the data set on Plasmodium falciparum [12], 6.27; with Plasmodium falciparum [13], 5.76.

Consider `Cc1ccc(C(O)(CNCc2ccccc2)c2ccc(Br)cc2)cc1` (stereo unspecified), for which the negative logarithm of the EC50 (pEC50) in the data set with Plasmodium falciparum [1] is 5.65; with Plasmodium falciparum [2], 5.96; with Plasmodium falciparum [3], 5.68; in the data set with Plasmodium falciparum [4] it was 5.93; with Plasmodium falciparum [5], 5.89; with Toxoplasma gondii it was under 4.58. Further, the negative-log EC50 (pEC50) is 5.02 with Trypanosoma brucei; under 4.68 in the data set with Leishmania major; under 4.32 in data set [6]; 4.70 in data set [7]; under 4.32 in data set [8]; 4.45 in data set [9]. In addition, the pEC50 is 5.83 in the data set on Plasmodium falciparum [10], 5.36 in the data set on Plasmodium falciparum [11], 5.46 with Plasmodium falciparum [12] and 5.76 in the data set with Plasmodium falciparum [13].

Turning to `CCOc1cc(C2CC(=O)NC3=C2C(=O)CC(c2ccccc2Cl)C3)cc(Cl)c1O` (stereo unspecified), the pEC50 was 6.30 with Plasmodium falciparum [1]; 6.67 in the data set on Plasmodium falciparum [2]; 6.05 with Plasmodium falciparum [3]; 6.04 in the data set with Plasmodium falciparum [4]; 5.97 with Plasmodium falciparum [5]; under 4.63 in the data set on Toxoplasma gondii. For the same compound, the pEC50 in the data set with Trypanosoma brucei was 4.71; in the data set on Leishmania major, under 4.73; in data set [6], under 4.36; in data set [7], under 4.36; in data set [8], under 4.36; in data set [9], under 4.36. In addition, the pEC50 with Plasmodium falciparum [10] was 5.99; in the data set on Plasmodium falciparum [11] it was 6.07; with Plasmodium falciparum [12], 5.94; in the data set on Plasmodium falciparum [13], 5.92.

On to `Clc1ccc(Nc2nc(NCc3ccco3)c3ccccc3n2)cc1`, for which the pEC50 in the data set on Plasmodium falciparum [1] is 6.10; with Plasmodium falciparum [2] it was 5.77; with Plasmodium falciparum [3] it was 5.90; in the data set with Plasmodium falciparum [4] it was 5.74; with Plasmodium falciparum [5], under 4.92; with Toxoplasma gondii it was under 4.60. In addition, the negative logarithm of the EC50 (pEC50) in the data set with Trypanosoma brucei was 5.04; in the data set with Leishmania major, 9.22; in data set [6], under 4.33; in [7] it was 4.62; in data set [8], 4.51; in data set [9] it was under 4.33. For the same compound, the pEC50 was 6.09 in the data set on Plasmodium falciparum [10], under 4.92 with Plasmodium falciparum [11], 6.41 in the data set with Plasmodium falciparum [12] and 5.94 in the data set with Plasmodium falciparum [13].

The record behind these values is ChEMBL document CHEMBL1154198, “Chemical genetics of Plasmodium falciparum” (Nature, 2010).
